Results as given in ChEMBL document CHEMBL1158700, “Phenolic constituents of the rhizomes of the Thai medicinal plant Belamcanda chinensis with proliferative activity for two breast cancer cell lines” (2005).

Columns and labels:
Format in all cases: functional
T47D [1] = experiment: Estrogenic activity in human T47D cells assessed as drug level causing stimulation of cell proliferation equivalent to 10 pM estradiol by alamar blue assay
Procedure, shortened: (§1)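 T47D cells were grown in RPMI-1640 with pyruvate, NEAA, glutamine and 10% FBS, then plated at 1 × 10^4 cells/well in phenol red-free RPMI with 5% DCC-treated FBS. Compounds were added in DMSO (1% DMSO control) and incubated 96 h at 37 °C, 5% CO2, alongside serial estradiol. Alamar Blue was read after 3 h (ex 530/em 590 nm). Values came from linear regression over ≥5 concentrations, quadruplicate.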

T47D [2] = experiment: Estrogenic activity in human T47D cells assessed as drug level causing stimulation of cell proliferation equivalent to 100 pM estradiol by alamar blue assay; procedure, shortened: as §1
MCF7 [3] = experiment: Estrogenic activity in human MCF7 cells assessed as drug level causing stimulation of cell proliferation equivalent to 10 pM estradiol by alamar blue assay
Procedure, shortened: (§2)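 MCF-7 cells were maintained in MEM with 6 ng/mL insulin, pyruvate, NEAA, glutamine and 10% FBS. For the assay, 1 × 10^4 cells/well went into phenol red-free RPMI with 5% DCC-treated FBS. Compounds were given in DMSO (control 1% DMSO) at 10 nM–100 µM for 96 h at 37 °C. Estradiol dilutions served as reference. Read-out: Alamar Blue, 3 h, fluorescence ex 530/em 590 nm. Values came from linear regression, ≥5 concentrations, quadruplicate.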

MCF7 [4] = experiment: Estrogenic activity in human MCF7 cells assessed as drug level causing stimulation of cell proliferation equivalent to 100 pM estradiol by alamar blue assay; procedure, shortened: as §2

Structure (SMILES): O=C(Cc1cc(O)cc(O)c1)c1ccc(O)cc1 [BELAMPHENONE]
- Activity (T47D [1]): 0.09 µM
- Activity (T47D [2]): 37.1 µM
- Activity (MCF7 [3]): 0.8 µM
- Activity (MCF7 [4]): 12.8 µM

Structure (SMILES): O=c1c(-c2ccc(O)cc2)coc2cc(O)cc(O)c12 [GENISTEIN]
- Activity (T47D [1]): 0.001 µM
- Activity (T47D [2]): 0.009 µM
- Activity (MCF7 [3]): 0.003 µM
- Activity (MCF7 [4]): 0.013 µM

Structure (SMILES): O=C(c1ccc(O)cc1)c1c(O)cc(O)cc1O [IRIFLOPHENONE]
- Activity (T47D [1]): 4.9 µM
- Activity (MCF7 [3]): 0.7 µM
- Activity (MCF7 [4]): 6.8 µM

Structure (SMILES): COc1c(O)cc2occ(-c3ccc(O)c(O)c3)c(=O)c2c1O [IRILIN D]
- Activity (MCF7 [3]): 5.6 µM
- Activity (MCF7 [4]): 12.7 µM

Structure (SMILES): COc1cc(-c2coc3cc4c(c(OC)c3c2=O)OCO4)cc(OC)c1OC [IRISFLORENTIN]
- Activity (MCF7 [3]): 50.3 µM

Structure (SMILES): COc1ccc(-c2coc3cc(O[C@@H]4O[C@H](CO)[C@@H](O)[C@H](O)[C@H]4O)c(OC)c(O)c3c2=O)cc1O [IRISTECTORIN A]
- Activity (MCF7 [3]): 26.1 µM

Structure (SMILES): COc1cc(-c2coc3cc(O[C@@H]4O[C@H](CO)[C@@H](O)[C@H](O)[C@H]4O)c(OC)c(O)c3c2=O)ccc1O [IRISTECTORIN B]
- Activity (MCF7 [3]): 77.3 µM

Structure (SMILES): Oc1ccc(/C=C/c2cc(O)cc(O)c2)cc1 [RESVERATROL]
- Activity (T47D [1]): 0.03 µM
- Activity (MCF7 [3]): 1.6 µM

Structure (SMILES): COc1c(O[C@@H]2O[C@H](CO)[C@@H](O)[C@H](O)[C@H]2O)cc2occ(-c3ccc(O)cc3)c(=O)c2c1O [TECTORIDIN]
- Activity (T47D [1]): 0.2 µM
- Activity (MCF7 [3]): 0.02 µM
- Activity (MCF7 [4]): 0.08 µM

Structure (SMILES): COc1c(O)cc2occ(-c3ccc(O)cc3)c(=O)c2c1O [TECTORIGENIN]
- Activity (T47D [1]): 0.04 µM
- Activity (T47D [2]): 0.5 µM
- Activity (MCF7 [3]): 0.3 µM
- Activity (MCF7 [4]): 1 µM
